OX1R antag-1: human HCRTR1 antagonism | O43613 | CHO/OX1R cells, Fluo-8 calcium fluorescence, orexin A | inhibition, % at 5 µM | 0.43% of 330,000 active | AID 434989;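 active means inhibition above its plate's threshold, mean inhibition of all tested compounds on the plate plus 3 SD, cut at about 37% in these data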
Target sequence (O43613 whole entry, looked up): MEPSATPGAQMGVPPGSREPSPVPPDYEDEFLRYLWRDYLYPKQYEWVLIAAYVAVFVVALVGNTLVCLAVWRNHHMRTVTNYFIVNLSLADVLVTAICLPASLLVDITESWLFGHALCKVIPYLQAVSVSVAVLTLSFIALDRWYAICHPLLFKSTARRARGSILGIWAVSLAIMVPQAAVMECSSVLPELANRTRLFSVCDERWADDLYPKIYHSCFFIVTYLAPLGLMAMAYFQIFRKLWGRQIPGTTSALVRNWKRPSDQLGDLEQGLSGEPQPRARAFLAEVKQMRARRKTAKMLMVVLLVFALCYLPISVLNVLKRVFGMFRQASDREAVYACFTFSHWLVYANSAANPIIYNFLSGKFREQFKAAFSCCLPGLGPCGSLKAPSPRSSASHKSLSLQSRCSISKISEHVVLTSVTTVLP
GPR7 antag: blocks human GPR7 receptor signaling | P48145 | GPR7-expressing cells, fluorescence antagonist assay | inhibition, % at 4.4 µM | 1.1% of 290,000 active | AID 1861; in the data active means inhibition above about 16%, passing the limit was not always enough;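 further: cells stimulated with the agonist NPW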
CHO parental Ca: counter-screen for OX1R antagonists: effect in parental CHO cells; 0.63% of 330,000 active; parental CHO-K1, ATP-induced calcium, Fluo-8 fluorescence; AID 463079; inhibition, % at 5.6 µM;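 active means inhibition above that plate's mean sample inhibition plus 3 SD, cut at about 26% in these data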
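Measured by: calcium-sensitive Fluo-8 fluorescence / Test system: CHO parental line / Controls: ATP-challenged DMSO wells low, unchallenged DMSO wells high / Measure: % inhibition / Compound: single nominal dose of 5.6 µM per compound / Replicates: single well per compound, no replicates / Reagent: ATP as calcium-mobilizing challenge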
MPTP inh: blocks calcium-induced mitochondrial swelling. isolated mouse mitochondria, Ca2+ swelling absorbance, 30 min. 1.4% of 360,000 active. AID 602449. inhibition, % at 10 µM;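 active means inhibition of 50% or more, scaled per plate between neutral and stimulator controls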
OX1R antag-2: antagonists of human orexin 1 receptor (OX1R) | 1.8% of 330,000 active | OX1R-expressing cells, FRET antagonist read-out | AID 485270 | inhibition, % at 6.6 µM | O43613; in the data active means inhibition mostly above about 38%, no sharp cut-off; inactive means mostly below about 40%
A number is an active result; 0 = inactive; - = no result given. Most compounds without a hit are left out; they make up all but 3.8% or so of the library.

SMILES	OX1R antag-1	GPR7 antag	CHO parental Ca	MPTP inh	OX1R antag-2
CC1CCCN(c2ccc3nc4ccccc4c(=O)n3n2)C1 (stereo not given)	0	0	0	0	0
CCCCN(CCCC)c1ccc(C(=O)c2ccccc2C(=O)O)c(O)c1	78	0	94	0	0
CCOC(=O)C1CCN(C(c2cccnc2)c2c(NC(=O)c3ccco3)sc(C)c2C)CC1 (stereo not given)	0	26.8	0	0	0
N#C/C(=C(/O)CSc1ccccn1)c1nc2ccccc2s1	71	0	66	0	0
CCCn1c(SCC(=O)Nc2cccc(F)c2)nc(O)cc1=O	79	-	40	0	0
CCN1CCN(C2=C(NS(=O)(=O)c3ccccc3)C(=O)c3ccccc3C2=O)CC1	0	0	0	0	74
CC(=O)OCCNC(=O)c1cc2ccccc2oc1=O	0	0	0	0	69.6
CC(C)(O)/C=C/C[C@](C)(O)C1CC[C@]2(C)C1[C@H](O[C@H]1O[C@@H](CO)[C@H](O)[C@@H](O)[C@@H]1O)CC1[C@@]3(C)CC[C@H](O)C(C)(C)C3[C@@H](O)C[C@]12C (stereo not given in full)	0	-	0	0	0
CC(=O)Nc1ccc(S(=O)(=O)N(Cc2ccco2)Cc2cc3ccccc3[nH]c2=O)cc1	0	0	0	0	39
Cc1sc(NC(=O)c2ccc(Cl)s2)c(C(N)=O)c1C	0	0	0	0	47
O=C(c1ccccn1)N(Cc1cccs1)C1(C(=O)NC2CCCCC2)CCCCC1	0	0	0	0	0
CCOCc1c(C(=O)NC2=Nc3ccccc3NC(CC)=C2C(=O)OCC)oc2ccccc12	0	0	0	0	39.5
O=S1(=O)N(Cc2ccccc2F)CCCN1Cc1c(F)cccc1Cl	0	0	66	0	0
CCCC(=O)OCCNC(=O)c1cc2ccccc2oc1=O	0	0	0	0	0
c1cncc(CSc2nnc3ccc(-c4ccncc4)nn23)c1	0	0	0	0	39
CC(NC(=O)COC(=O)c1cn(-c2ccccc2)nc1-c1cccs1)c1ccccc1 (stereo not given)	0	0	0	0	64
Cc1nc([N+](=O)[O-])cn1-c1nc2ccccn2c1[N+](=O)[O-]	0	0	0	0	54
CC(C)c1ccc(N(CC(=O)NCC2CCCO2)C(=O)Cn2nnc(-c3cccs3)n2)cc1 (stereo not given)	0	0	0	0	0
COc1ccc(Cn2nnnc2CN(Cc2cc3cccc(C)c3[nH]c2=O)C2CCCC2)cc1	0	0	0	0	0
CCN1C(=O)c2cccc3c(N)ccc(c23)C1=O	58	0	46	0	0
CCc1cccc(C)c1N1C(=O)CC(C)(C)CC1=O	0	0	0	0	0
COc1cc2c(cc1OC)-c1cc3ccc(OC)c(OC)c3c[n+]1CC2	0	-	0	0	62
CCN1CCN(C(=S)Nc2cccc(C(F)(F)F)c2)CC1	0	0	0	0	0
CCOC(=O)c1cc(-c2ccccc2)sc1NC(=O)C(C)OC(=O)c1cccc(S(=O)(=O)N(C)C)c1 (stereo not given)	0	0	0	0	0
COc1ccc2c(c1)c(-c1csc(N)n1)c(C)n2C	0	0	0	0	46
SMILES	OX1R antag-1	GPR7 antag	CHO parental Ca	MPTP inh	OX1R antag-2
COc1ccc(NC(=O)CSc2nnc3ccc(-c4cccnc4)nn23)cc1	0	-	0	0	63
Cn1c(SCC(=O)c2ccccc2)nnc1-c1cccs1	0	0	0	0	0
CC1CN(C)CCC1OC(=O)c1ccccc1 (stereo not given)	-	0	-	0	-
CCOc1cc(/C=C2\CCC/C(=C\c3cc(Cl)c(O)c(OCC)c3)C2=O)cc(Cl)c1O	0	0	0	0	75
O=C(Nc1ccc2c(c1)OCO2)c1c(Cl)nc2sccn12	0	0	0	0	58
NC(=O)CSc1nnc(NC(=O)c2ccc(S(=O)(=O)N3CCCCC3)cc2)s1	0	-	0	0	0
Cc1ccsc1-c1nc(CSCC(=O)N2CCN(c3ccccc3)CC2)c(C)o1	0	0	0	0	38
Nc1ccccc1C(=O)NNC1=C(C(=O)C(F)(F)F)CCC1	0	0	0	0	0
CCCCCn1c(CNC(=O)c2cccs2)nc2ccccc21	0	0	0	0	56
O=C(CN1CCN(c2ncc(C(F)(F)F)cc2Cl)CC1)NCCNc1ncc(C(F)(F)F)cc1Cl	0	0	0	0	0
COC(=O)c1ccc(/C=N/OCC(=O)NCCc2ccc(OC)c(OC)c2)cc1	0	0	0	0	45
Cc1ccc(NS(=O)(=O)c2ccc(C(=O)N3CC(C)CC(C)C3)cc2)cc1 (stereo not given)	63	-	64	0	0
O=C(NC1=C(NC2CCS(=O)(=O)C2)C(=O)c2ccccc2C1=O)c1ccccc1 (stereo not given)	0	0	0	0	72.9
Cc1ccc(NC(=O)c2ccc(C)cc2)cc1	0	-	0	0	0
Cc1ccc2c(c1)-c1c(cnn1CC(=O)NC(C)CCc1ccco1)CO2 (stereo not given)	0	0	0	0	0
O=C(CCCCCN1C(=O)c2cccc3cccc(c23)C1=O)NCCCO	0	0	0	0	52
Cc1ccc(OCCNCC(O)COc2ccccc2)cc1 (stereo not given)	0	0	0	0	0
COc1ccc(C(C)=O)c(Oc2nc(CN3CCOCC3)nc3scc(-c4cccs4)c23)c1	0	0	0	0	0
O=C1c2cccc3cc([N+](=O)[O-])cc(c23)C(=O)N1c1ccccc1O	0	0	0	0	43
CC[C@H](C)[C@@H]1NC(=O)c2cc([N+](=O)[O-])cc(I)c2SC[C@@H](C(N)=O)NC(=O)[C@H](CCCCN)NC1=O	0	0	0	-	60.9
COc1ccc(NC(=O)Nc2cc(C)ccc2F)cc1	0	0	0	0	0
N#CC1=C2SCC(O)(c3ccccc3)N2C(=O)CC1c1ccccc1 (stereo not given)	0	16.9	0	0	0
CN(C)C(=O)CSc1nc2ccccc2c(=O)[nH]1	0	0	0	0	0
N#C/C(=C\c1ccccc1)C(=O)OCC(=O)N1CCCC1	0	0	0	0	0
COC(=O)C1C(=O)C2=C(CC1C)Nc1ccccc1NC2c1ccc(C)s1 (stereo not given)	0	0	0	0	0
SMILES	OX1R antag-1	GPR7 antag	CHO parental Ca	MPTP inh	OX1R antag-2
O=C1OC(c2ccc3c(c2)OCO3)N(C(=O)c2ccc(Cl)c(Cl)c2)c2ccccc21 (stereo not given)	0	0	0	0	76
CC(=O)Nc1ccc(/C=C(\C#N)C(=O)NC2CCCCC2C)cc1 (stereo not given)	0	20	0	0	0
COc1ccc(-n2ncc3c2CC(C)(C)CC3NC(=O)CCCN2CCCC2=O)cc1 (stereo not given)	0	0	0	0	0
O=C(NCCc1c[nH]c2ccccc12)OCCCCOC(=O)NCCc1c[nH]c2ccccc12	61	-	0	0	61
O=C(Nc1ccccc1)C1CCCN1S(=O)(=O)c1ccc(Br)cc1 (stereo not given)	0	0	0	0	64.0
CCN(CC(=O)Nc1ccc(NC(C)=O)cc1)C(=O)Cc1ccc(Cl)c(Cl)c1	-	0	-	0	-
COc1ccc(OCC(=O)OC(C)CN2CCOCC2)cc1 (stereo not given)	0	18	0	0	0

Screens from PubChem.
